From ChEMBL document CHEMBL1132342, “Novel hypotensive agents from Verbesina caracasana. 6. Synthesis and pharmacology of caracasandiamide” (1999)
“And” between values parts separate entries of the source, which are not always exact repeats. Equal values may be shown once.

Legend:
Rattus norvegicus [1] = assay: Change in diastolic blood pressure after iv administration of 400 ug/Kg compound (treatment with hexamethonium (5 mg/Kg, iv)in anesthetized rats; assay type: functional, Artery
In short: (§1)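 In anesthetized male Wistar rats, responses to iv compound (200–1600 µg/kg, ratio 2.0) were measured alone and under three pretreatments: continuous iv papaverine infusion (1 mg/kg/min), ip reserpine (5 mg/kg/day for 2 days), or iv hexamethonium (5 mg/kg). Peak changes are given as mean ± SE, n = 6 per group; p < 0.05 versus control.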

Rattus norvegicus [2] = assay: Change in heart rate after iv administration of 400 ug/Kg in anesthetized rats; assay type: functional
In short: (§2)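 Adult male Wistar rats under ip ethylurethane (10% w/v in saline, 1 mL/kg) with tracheal cannula and spontaneous breathing, kept at 37 °C. Arterial BP was recorded by femoral artery catheter; compound in saline (50 µL) was given via femoral vein at 50–3200 µg/kg, ratio 2.0. Peak change is given as mean ± SE, n = 12 (n = 7 at 3200 µg/kg).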

Rattus norvegicus [3] = assay: Change in heart rate after iv administration of 400 ug/Kg in the presence of acetylcholine (agonist) in anesthetized rats; assay type: functional
In short: (§3)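 Urethane-anesthetized male Wistar rats (16 rats, two equal groups) received 400 or 1600 µg/kg compound iv. Cardiovascular responses to iv agonist boluses (noradrenaline 1 µg/kg, acetylcholine 2.50 µg/kg, adrenaline, isoprenaline) were measured before and after compound dosing. Peak responses are given as mean ± SE; p < 0.05 versus control mean.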

Rattus norvegicus [4] = assay: Change in diastolic blood pressure after iv administration of 3200 ug/Kg in anesthetized rats; assay type: functional, Artery; in short: as §2
Rattus norvegicus [5] = assay: Change in stroke volume after iv administration of 1600 ug/Kg in anesthetized rats; assay type: functional
In short: (§4)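 Male Wistar rats (299 ± 3 g) were anesthetized with ethylurethane ip, tracheally cannulated and breathing spontaneously, at 37 °C, and stabilized for 60 min. Doses of 50-3200 µg/kg (ratio 2.0) in saline were injected by femoral vein, 50 µL each. Recordings: femoral arterial BP, electromagnetic abdominal-aortic flow, SV from integrated pulsatile flow, polygraphic RF. Peak changes, mean ± SE, n = 12 (n = 7 at 3200).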

Rattus norvegicus [6] = assay: Change in stroke volume after iv administration of 100 ug/Kg in anesthetized rats; assay type: functional; in short: as §4
Rattus norvegicus [7] = assay: Maximum rate of rise of the left ventricular isovolumetric pressure was measured after iv administration of 3200 ug/Kg in anesthetized rats; assay type: functional, Heart left ventricle
In short: (§5)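 Urethane-anesthetized (10% w/v, […] ip in saline) adult male Wistar rats, trachea cannulated, breathing spontaneously, 37 °C. Femoral artery catheter for blood pressure, femoral vein for dosing. Sequential iv doses 50–3200 µg/kg (ratio 2.0) in saline, each given after parameters returned to baseline. Peak changes recorded; means ± SE, n = 12 (n = 7 at 3200 µg/kg).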

Rattus norvegicus [8] = assay: Maximum rate of rise of the left ventricular isovolumetric pressure was measured after iv administration of 400 ug/Kg in the presence of adrenaline (agonist) in anesthetized rats; assay type: functional, Heart left ventricle
In short: (§6)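 Anesthetized male Wistar rats, two groups of 8, received 400 or 1600 µg/kg iv. Before and after this dose, iv agonist challenges were given: noradrenaline 1 µg/kg, adrenaline, acetylcholine 2.50 µg/kg, or isoprenaline. Systolic/diastolic BP, heart rate and dP/dt responses were recorded before (control) and after dosing; significance was set at p < 0.05 versus control.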

Rattus norvegicus [9] = assay: Change in respiratory frequency after iv administration of 1600 ug/Kg in anesthetized rats; assay type: functional; in short: as §4
Rattus norvegicus [10] = assay: Change in diastolic blood pressure after iv administration of 800 ug/Kg in anesthetized rats; assay type: functional, Artery; in short: as §2
Rattus norvegicus [11] = assay: Change in diastolic blood pressure after iv administration of 400 ug/Kg in the presence of adrenaline (agonist) in anesthetized rats; assay type: functional, Artery; in short: as §3
Rattus norvegicus [12] = assay: Change in diastolic blood pressure after iv administration of 1600 ug/Kg in the presence of isoprenaline (agonist) in anesthetized rats; assay type: functional, Artery; in short: as §3
Rattus norvegicus [13] = assay: Maximum rate of rise of the left ventricular isovolumetric pressure was measured after iv administration of 800 ug/Kg compound (treatment with papaverine(1 mg/Kg/min, iv)in anesthetized rats; assay type: functional, Heart left ventricle
In short: (§7)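 Anesthetized rats, n = 6 per group, received iv doses of 200–1600 µg/kg (ratio 2.0) either alone (control) or under pretreatment: continuous iv papaverine infusion 1 mg/kg/min, reserpine 5 mg/kg/day ip for 2 days, or hexamethonium 5 mg/kg iv. Peak changes in BP, heart rate and dP/dt recorded; means ± SE, p < 0.05 versus control.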

Rattus norvegicus [14] = assay: Change in diastolic blood pressure after iv administration of 400 ug/Kg in the presence of isoprenaline (agonist) in anesthetized rats; assay type: functional, Artery; in short: as §3
Rattus norvegicus [15] = assay: Change in diastolic blood pressure after iv administration of 50 ug/Kg in anesthetized rats; assay type: functional, Artery; in short: as §2
Rattus norvegicus [16] = assay: Change in heart rate after iv administration of 100 ug/Kg in anesthetized rats; assay type: functional; in short: as §2
Rattus norvegicus [17] = assay: Maximum rate of rise of the left ventricular isovolumetric pressure after iv administration of 800 ug/Kg compound (treatment with hexamethonium (5 mg/Kg, iv)in anesthetized rats; assay type: functional, Heart left ventricle; in short: as §7
Rattus norvegicus [18] = assay: Change in diastolic blood pressure after iv administration of 100 ug/Kg in anesthetized rats; assay type: functional, Artery; in short: as §2
Rattus norvegicus [19] = assay: Change in systolic blood pressure after iv administration of 1600 ug/Kg in the presence of noradrenaline (agonist) in anesthetized rats; assay type: functional, Artery
Rattus norvegicus [20] = assay: Maximum rate of rise of the left ventricular isovolumetric pressure was measured after iv administration of 1600 ug/Kg in anesthetized rats; assay type: functional, Heart left ventricle; in short: as §5
Rattus norvegicus [21] = assay: Maximum rate of rise of the left ventricular isovolumetric pressure was measured after iv administration of 50 ug/Kg in anesthetized rats; assay type: functional, Heart left ventricle; in short: as §5
Rattus norvegicus [22] = assay: Maximum rate of rise of the left ventricular isovolumetric pressure was measured after iv administration of 1600 ug/Kg in the presence of isoprenaline (agonist) in anesthetized rats; assay type: functional, Heart left ventricle; in short: as §6
Rattus norvegicus [23] = assay: Change in diastolic blood pressure after iv administration of 200 ug/Kg in anesthetized rats; assay type: functional, Artery; in short: as §2
Rattus norvegicus [24] = assay: Change in diastolic blood pressure after iv administration of 1600 ug/Kg compound (treatment with reserpine(5 mg/kg/day for 2 days, ip)in anesthetized rats; assay type: functional, Artery; in short: as §1
Rattus norvegicus [25] = assay: Change in systolic blood pressure after iv administration of 50 ug/Kg in anesthetized rats; assay type: functional, Artery; in short: as §5

## COc1ccc(C2C(c3ccc(OC)c(OC)c3)[C@H](C(=O)NCCCC/N=C(\N)NCC=C(C)C)[C@@H]2C(=O)NCCCC/N=C(\N)NCC=C(C)C)cc1OC (stereo partly drawn) [CARACASANDIAMIDE]
Rattus norvegicus [1]
  BP: -45 mmHg
Rattus norvegicus [2]
  Change in heart rate: -4%
  Heart rate: -16 beats min-1
Rattus norvegicus [3]
  Heart rate: -30 beats min-1
Rattus norvegicus [4]
  BP: -53 mmHg
  Change in BP: -68%
Rattus norvegicus [5]
  Change in stroke volume: -48%
  Stroke volume: -97 µL
Rattus norvegicus [6]
  Change in stroke volume: 10%
  Stroke volume: 20 µL
Rattus norvegicus [7]
  Change in dP/dt: 77%
  dP/dt: 4708 mmHg s-1
Rattus norvegicus [8]
  dP/dt: 6848 mmHg s-1
Rattus norvegicus [9]
  Change in respiratory frequency: -61 beats min-1 and -64%
Rattus norvegicus [10]
  BP: -31 mmHg
  Change in BP: -40%
Rattus norvegicus [11]
  BP: 5 mmHg
Rattus norvegicus [12]
  BP: -66 mmHg
Rattus norvegicus [13]
  dP/dt: 2967 mmHg s-1
Rattus norvegicus [14]
  BP: -49 mmHg
Rattus norvegicus [15]
  BP: 10 mmHg
  Change in BP: 13%
Rattus norvegicus [16]
  Change in heart rate: -3%
  Heart rate: -10 beats min-1
Rattus norvegicus [17]
  dP/dt: 4965 mmHg s-1
Rattus norvegicus [18]
  BP: 10 mmHg
  Change in BP: 13%
Rattus norvegicus [19]
  BP: 24 mmHg
Rattus norvegicus [20]
  Change in dP/dt: 60%
  dP/dt: 3676 mmHg s-1
Rattus norvegicus [21]
  Change in dP/dt: 17%
  dP/dt: 1070 mmHg s-1
Rattus norvegicus [22]
  dP/dt: 14552 mmHg s-1
Rattus norvegicus [23]
  BP: -13 mmHg
  Change in BP: -17%
Rattus norvegicus [24]
  BP: -15 mmHg
Rattus norvegicus [25]
  BP: 17 mmHg
  Change in BP: 16%
